MEKK3 PB1 HTS – raises or lowers MEK5 binding to the human MEKK3 PB1 domain; binding response (% of control), % at 10 µM; Q99759; bead-based flow cytometry, Alexa488-MEK5 binding to MEKK3; actives lie on both sides; 0 = blocked by unlabeled MEK5, 100 = vehicle; AID 1529; hit rate 1.4% among 290,000;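 active = binding response more than 3 SD above or below the average of its plate-row segment, actives on both sides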;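 also: Alexa488 bead fluorescence after subtracting the streptavidin-only scavenger bead signal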
Target sequence (Q99759 whole entry, looked up, the tested form may be a part): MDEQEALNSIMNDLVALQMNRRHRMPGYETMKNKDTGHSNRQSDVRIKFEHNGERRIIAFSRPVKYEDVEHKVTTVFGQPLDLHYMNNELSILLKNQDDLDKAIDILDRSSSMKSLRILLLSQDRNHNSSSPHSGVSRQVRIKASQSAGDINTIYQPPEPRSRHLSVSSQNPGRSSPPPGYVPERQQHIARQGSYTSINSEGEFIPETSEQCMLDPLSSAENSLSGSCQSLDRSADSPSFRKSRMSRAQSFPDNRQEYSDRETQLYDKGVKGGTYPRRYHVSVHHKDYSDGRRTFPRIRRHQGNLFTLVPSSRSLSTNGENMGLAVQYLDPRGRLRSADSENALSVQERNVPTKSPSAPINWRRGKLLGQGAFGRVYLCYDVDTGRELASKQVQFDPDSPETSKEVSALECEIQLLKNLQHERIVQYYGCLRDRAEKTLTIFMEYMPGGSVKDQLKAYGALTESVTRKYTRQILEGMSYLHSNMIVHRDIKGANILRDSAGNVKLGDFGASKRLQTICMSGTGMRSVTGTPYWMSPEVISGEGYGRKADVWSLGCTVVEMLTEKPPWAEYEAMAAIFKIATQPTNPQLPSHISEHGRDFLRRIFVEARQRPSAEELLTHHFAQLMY
MEKK2wt PB1 HTS – raises or lowers MEK5 binding to wildtype human MEKK2 PB1 domain; bead flow cytometry, Alexa488-MEK5 binding to MEKK2 WT; actives lie on both sides; binding response (% of control), % at 10 µM; hit rate 1.1% among 290,000; AID 1531; in the data active = binding response below about 67% or above about 130%
MEKK2mut PB1 HTS – signal of MEK5 binding to mutant human MEKK2 PB1 domain; percent response, % at 10 µM; bead flow cytometry, Alexa488-MEK5 binding to MEKK2 mutant; hit rate 0.35% among 290,000; in the data active = percent response above about 24%, passing the limit was not always enough
Apaf-1 inh – inhibitors of human Apaf-1 apoptosome; reconstituted apoptosome caspase-3 activity, DEVD-Rh110 fluorescence; AID 489030; O14727; inhibition, % at 20 µM; hit rate 0.71% among 330,000; active = inhibition of at least 40% at 20 µM;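 also: plate controls were DMSO wells for no effect and DEVD-CHO caspase inhibitor wells for full effect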
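Material: reconstituted apoptosome with Apaf-1, cytochrome c, caspase-9, procaspase-3, dATP. Technique: Rh110 fluorescence intensity. Buffer or medium: pH 7.5 Hepes buffer with CHAPS, BSA, DTT. Times: 30 min plus 50 min, RT.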
Pemphigus Ab inh – human desmoglein-3 autoantibody binding inhibition | binding (percent of control), % at 10 µM | DSG3-coupled beads, scFv-anti-DSG3-GFP binding, flow cytometry; stronger effect = lower value | hit rate 0.48% among 310,000 | P32926 | AID 588358;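 active = binding more than 3 SD below its plate's average and above zero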;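 also: hits lower antibody fragment binding to DSG3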
UBC13 inh – blocks human UBC13 polyubiquitin chain formation; inhibition, % at 20 µM; TR-FRET; hit rate 0.47% among 330,000; P61088; in the data active = inhibition above about 45%, passing the limit was not always enough
Apaf-1 inh conf2 – Apaf-1 inhibition, single-dose confirmed. reconstituted apoptosome, caspase-3 DEVD-Rh110 fluorescence. hit rate 25% among 1,800. AID 504614. inhibition, % at 20 µM. shares compounds with Apaf-1 inh;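 active = mean inhibition of at least 40% at 20 µM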;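 also: plate controls were DMSO wells for no effect and DEVD-CHO caspase inhibitor control wells for full effect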
Rh110 quench – Rh110 signal interference in Apaf-1 inhibitor counter-screen | activation (fluorescence interference), % at 20 µM | shares compounds with Apaf-1 inh | 1,800 tested, under 10 active | Rh110 fluorescence interference, quenched caspase reaction;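 active = signal rise of 40% or more at 20 µM, treated as a fluorescence artifact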
Apaf1 inh interf – counter-screen for Apaf-1 inhibitors: fluorescence interference, dose response. shares compounds with Apaf-1 inh. IC50, µM. AID 588538. fluorescence interference counterscreen, Apaf-1 assay format. 460 tested, under 10 active; call rule not given here
* = called active by the depositor. Rows were chosen to be rich in hits. Some 3.2% of all compounds tested hit in one or more screens of this group.

Screening CCN(CC)CCN(C(=O)c1ccc2c(c1)CCCC2)c1nc2ccc(OC)cc2s1 returned MEKK3 PB1 HTS 106, MEKK2wt PB1 HTS 130, MEKK2mut PB1 HTS 18, Apaf-1 inh 61*, Pemphigus Ab inh 124, UBC13 inh 4, Apaf-1 inh conf2 19 and Rh110 quench 7.
Screening COc1ccc(NC(=O)CSc2nc3ccccc3c(=O)n2CCCC(=O)NCC2CCCO2)c(OC)c1 (stereo unspecified) returned MEKK3 PB1 HTS 104, MEKK2wt PB1 HTS 107, MEKK2mut PB1 HTS 6, Apaf-1 inh -4 and UBC13 inh -3.
Cc1cc(-c2ccccc2)nc(N/N=C/c2ccc(O)cc2O)n1 was read as MEKK3 PB1 HTS 108, MEKK2wt PB1 HTS 111, MEKK2mut PB1 HTS 6, Apaf-1 inh 7, Pemphigus Ab inh 94 and UBC13 inh -23.
O=C(O)CC(NC(=O)c1sc2ccccc2c1Cl)c1ccc(OC2CCCC2)cc1 (stereo unspecified) was read as MEKK3 PB1 HTS 91, MEKK2wt PB1 HTS 93, MEKK2mut PB1 HTS -3, Apaf-1 inh 44*, Pemphigus Ab inh 97, UBC13 inh -14, Apaf-1 inh conf2 11 and Rh110 quench 1.
Cc1ccc(C)c(N2N=C(C(=O)Nc3ccc(N4CCOCC4)cc3)CCC2=O)c1 was read as Apaf-1 inh 4, Pemphigus Ab inh 93 and UBC13 inh 2.
`COc1ccc(-c2noc(CCC(=O)N3CCN(c4ccccc4)CC3)n2)cc1` gave Apaf-1 inh 5 and Pemphigus Ab inh 91.
CN(C)c1cc(N/N=C\c2ccccc2)nc(N(C)C)n1 was read as MEKK3 PB1 HTS 108, MEKK2wt PB1 HTS 115, MEKK2mut PB1 HTS 3, Apaf-1 inh 95*, Pemphigus Ab inh 106, UBC13 inh -29, Apaf-1 inh conf2 89*, Rh110 quench 7 and Apaf1 inh interf >100.
`O=C(CCN1C(=O)C2C3CCC(C3)C2C1=O)Nc1ccc(F)cc1` (stereo unspecified) gave MEKK3 PB1 HTS 97, MEKK2wt PB1 HTS 94, MEKK2mut PB1 HTS -1, Apaf-1 inh 0, Pemphigus Ab inh 109 and UBC13 inh 8.
C=CCOc1ccccc1C1C2=C(CC(C)(C)CC2=O)Nc2c1c(=O)n(C)c(=O)n2C (stereo unspecified) was read as Apaf-1 inh 2, Pemphigus Ab inh 104 and UBC13 inh 5.
For CCNC(=O)Oc1ccc[nH]c1=O the results were MEKK3 PB1 HTS 97, MEKK2wt PB1 HTS 104, MEKK2mut PB1 HTS 7, Apaf-1 inh 42*, Pemphigus Ab inh 105, UBC13 inh -38, Apaf-1 inh conf2 3 and Rh110 quench 1.
Screening O=C(/C=C/c1ccc(-c2ccccc2[N+](=O)[O-])o1)c1ccc(Br)cc1 returned MEKK3 PB1 HTS 100, MEKK2wt PB1 HTS 93, MEKK2mut PB1 HTS 1, Apaf-1 inh 49*, Pemphigus Ab inh 97, UBC13 inh -33, Apaf-1 inh conf2 39 and Rh110 quench 7.
Screening O=[N+]([O-])c1ccc(O)c(C=Nc2cccc3ccccc23)c1 returned MEKK3 PB1 HTS 106, MEKK2wt PB1 HTS 107, MEKK2mut PB1 HTS 7, Apaf-1 inh 88*, Pemphigus Ab inh 111, UBC13 inh -91, Apaf-1 inh conf2 14 and Rh110 quench -4.
Nc1c(C(=O)NCCN2CCOCC2)c2nc3ccccc3nc2n1CCc1ccccc1F was read as MEKK3 PB1 HTS 87, MEKK2wt PB1 HTS 98, MEKK2mut PB1 HTS -5, Apaf-1 inh 43*, Pemphigus Ab inh 86, UBC13 inh -9, Apaf-1 inh conf2 18 and Rh110 quench 13.
COC(=O)CC1C(=O)NCCN1C(=O)c1oc2c(C)c(C)ccc2c1C (stereo unspecified) was read as Pemphigus Ab inh 106.
For CC(=O)Nc1ccc(C(=O)COC(=O)c2nc3nc(C)cc(C)n3n2)cc1 the results were Apaf-1 inh 41*, Pemphigus Ab inh 117, UBC13 inh -11, Apaf-1 inh conf2 10 and Rh110 quench 2.
`Cn1c(=O)c2ncn(CC(=O)N/N=C/C=C/c3ccccc3)c2n(C)c1=O` gave MEKK3 PB1 HTS 107, MEKK2wt PB1 HTS 91, MEKK2mut PB1 HTS -9, Apaf-1 inh 1, Pemphigus Ab inh 103 and UBC13 inh -14.
For CCc1ccc(NC(=O)CSc2nnc(-c3ccco3)o2)cc1 the results were MEKK3 PB1 HTS 100, MEKK2wt PB1 HTS 100, MEKK2mut PB1 HTS 3, Apaf-1 inh 13 and UBC13 inh -1.
For C=C(C)Cc1c(C)c(C#N)c2[nH]c3ccccc3n2c1=O the results were MEKK3 PB1 HTS 103, MEKK2wt PB1 HTS 104, MEKK2mut PB1 HTS 3, Apaf-1 inh 62*, Pemphigus Ab inh 116, UBC13 inh -14, Apaf-1 inh conf2 45*, Rh110 quench 5 and Apaf1 inh interf >100.
`O=C(CNC(=O)OCc1ccccc1)NC1CCCCCC1` gave MEKK3 PB1 HTS 86, MEKK2wt PB1 HTS 103, MEKK2mut PB1 HTS 0, Apaf-1 inh -3, Pemphigus Ab inh 100 and UBC13 inh 0.
Screening O=C(Cn1cnc2scc(-c3ccc(F)cc3)c2c1=O)NCC(c1ccco1)N1CCCC1 (stereo unspecified) returned Apaf-1 inh 10, Pemphigus Ab inh 108 and UBC13 inh -2.
`O=C(CCc1c[nH]c2ccccc12)NCc1ccco1` gave MEKK3 PB1 HTS 89, MEKK2wt PB1 HTS 97, MEKK2mut PB1 HTS -5, Apaf-1 inh 1, Pemphigus Ab inh 93 and UBC13 inh 4.
CCN1CCN(c2ccc(S(=O)(=O)N3CCCCC3)cc2NC(=O)/C=C/c2ccc([N+](=O)[O-])cc2)CC1 was read as Apaf-1 inh 36, Pemphigus Ab inh 105 and UBC13 inh 10.
`C[C@@H]1CCCCO[C@H](CN(C)C(=O)Nc2ccc(F)cc2)[C@@H](C)CN([C@H](C)CO)C(=O)c2cc(N(C)C)ccc2O1` gave Pemphigus Ab inh 103.
For C/C(=N/NC(=O)CN1CCN(Cc2ccccc2)CC1)c1ccc([N+](=O)[O-])cc1 the results were MEKK3 PB1 HTS 87, MEKK2wt PB1 HTS 89, MEKK2mut PB1 HTS -12, Apaf-1 inh -17, Pemphigus Ab inh 101 and UBC13 inh -1.
`COc1cc(/C=C2/C(=O)N(c3ccc([N+](=O)[O-])cc3)N=C2N2CCOCC2)ccc1O` gave MEKK3 PB1 HTS 91, MEKK2wt PB1 HTS 86, MEKK2mut PB1 HTS -19, Apaf-1 inh 86*, Pemphigus Ab inh 100, UBC13 inh -126, Apaf-1 inh conf2 39 and Rh110 quench 3.

Compound activity (PubChem BioAssay)
